# What was measured:
# [1] = test system: cultured rat hypothalamic neurons; assay: Cytosolic Ca2+ measurement; format: cell-based; conditions: for neurons responding with fast calcium transient followed by oscillations / mean amplitude of the first spike, fast calcium transient followed by oscillations: INSL7 n=8/158, C-INSL7 n=11/276
# In short: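 Hypothalamic neurons from 1–3-day-old rats were papain-dissociated and cultured 5 days in Neurobasal-A/10% FCS with 1 μM cytosine arabinoside, then serum-free for 12 hr. Cells were loaded with 5 μM fura-2 AM (45 min, room temperature, dark), de-esterified 45 min, then superfused with HBSS at 1 ml/min. Peptide was applied at 10–1000 nM. 340/380 ratio (emission 510 nm, 0.3 Hz) was converted to [Ca2+]i.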
# [2] = test system: cultured rat hypothalamic neurons; assay: Membrane potential, optical imaging using DiSBAC4; format: cell-based; conditions: 100 nM, DiSBAC4(3); for mean amplitude of membrane depolarization / mean amplitude of membrane hyperpolarization: resting potential −53 ± 2.1 mV; for mean amplitude of membrane depolarization: C-INSL7 n=7/153, INSL7 n=4; for mean amplitude of membrane hyperpolarization: C-INSL7 n=15/153, INSL7 n=6
# In short: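 Cultured neonatal rat hypothalamic neurons were loaded 30 min with DiSBAC4(3) in HBSS and superfused with 100 nM peptide. Fluorescence (excitation 480, emission 540 nm) was recorded at 10 points/min, background-subtracted. Calibration used 1 μM gramicidin in Na+-free solution with 17, 25 or 80 mM K+ (potentials by Nernst equation): a 1.092 fluorescence change equals 1 mV.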
# [3] = test system: C-INSL7 antiserum (rabbit polyclonal); assay: Pre-absorption of C-INSL7 antiserum, immunohistochemistry of rat pons sections; conditions: 1 μg/ml overnight
# [4] = test system: [125I]C-INSL7 binding sites, rat brain membranes; assay: [125I]C-INSL7 binding to rat brain membranes; conditions: for inhibition of [125I]C-INSL7 binding: 1 to 1000 nM unlabeled peptide, ~0.3 nM [125I]C-INSL7, three independent experiments
# [5] = test system: cultured rat hypothalamic neurons; assay: Cytosolic Ca2+ measurement; format: cell-based; conditions: for mean amplitude of the first spike of [Ca2+]i oscillations, Ca2+-free / rapid and transitory increase in [Ca2+]i (single spike, no plateau), Ca2+-free: Ca2+-free HBSS with 2.5 mM EGTA; for mean amplitude of the first spike of [Ca2+]i oscillations, Ca2+-free: INSL7 n=5/76, C-INSL7 n=7; for rapid and transitory increase in [Ca2+]i (single spike, no plateau), Ca2+-free: INSL7 n=11/76, C-INSL7 n=15
# In short: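 Cultured neonatal rat hypothalamic neurons (5 days, serum withdrawn 12 hr before) were loaded with 5 μM fura-2 AM for 45 min at room temperature and de-esterified 45 min. They were superfused with Ca2+-free HBSS containing 2.5 mM EGTA, and 100 nM peptide was applied. [Ca2+]i was derived from the 340/380 excitation ratio (emission 510 nm, 0.3 Hz). Responding cells were counted against cells tested.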
# [6] = test system: C-INSL7 antiserum (rabbit polyclonal); conditions: ELISA; ref Phoenix Pharmaceuticals, Inc.; cited from earlier work
# GPCR145 = conditions: cells over-expressing GPCR145 (so in the source); ref Liu et al., 2003 a, b; cited from earlier work
# GPCR135 [7] = conditions: cells over-expressing GPCR135; ref Liu et al., 2003 a, b; cited from earlier work
# GPCR135 [8] = conditions: printed GPR135; ref Liu et al., 2003a, b; cited from earlier work
# GPCR142 = conditions: printed GPR142; ref Liu et al., 2003a, b; cited from earlier work
# GPCR135 (Homo sapiens) = GPCR135 (Homo sapiens) (UniProt Q9NSD7); assay: radioligand binding; conditions: cited from earlier work
# GPCR142 (Homo sapiens) = GPCR142 (Homo sapiens) (UniProt Q8TDU9); assay: radioligand binding; conditions: cited from earlier work
# Sequence of UniProt Q8TDU9 (Q8TDU9 whole entry): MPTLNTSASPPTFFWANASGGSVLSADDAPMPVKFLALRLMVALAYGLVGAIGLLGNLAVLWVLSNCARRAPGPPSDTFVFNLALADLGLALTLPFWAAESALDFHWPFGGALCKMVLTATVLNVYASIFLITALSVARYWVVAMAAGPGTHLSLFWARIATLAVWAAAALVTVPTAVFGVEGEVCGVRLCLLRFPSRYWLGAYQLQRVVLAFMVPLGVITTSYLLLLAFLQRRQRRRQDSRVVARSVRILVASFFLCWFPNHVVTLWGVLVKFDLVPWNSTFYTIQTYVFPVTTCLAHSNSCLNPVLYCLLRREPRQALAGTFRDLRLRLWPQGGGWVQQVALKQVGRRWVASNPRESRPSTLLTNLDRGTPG
# Sequence of relaxin 3 (Q8WXF3 119-142): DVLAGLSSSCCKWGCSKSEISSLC
# Sequence of UniProt Q9NSD7 (Q9NSD7 whole entry): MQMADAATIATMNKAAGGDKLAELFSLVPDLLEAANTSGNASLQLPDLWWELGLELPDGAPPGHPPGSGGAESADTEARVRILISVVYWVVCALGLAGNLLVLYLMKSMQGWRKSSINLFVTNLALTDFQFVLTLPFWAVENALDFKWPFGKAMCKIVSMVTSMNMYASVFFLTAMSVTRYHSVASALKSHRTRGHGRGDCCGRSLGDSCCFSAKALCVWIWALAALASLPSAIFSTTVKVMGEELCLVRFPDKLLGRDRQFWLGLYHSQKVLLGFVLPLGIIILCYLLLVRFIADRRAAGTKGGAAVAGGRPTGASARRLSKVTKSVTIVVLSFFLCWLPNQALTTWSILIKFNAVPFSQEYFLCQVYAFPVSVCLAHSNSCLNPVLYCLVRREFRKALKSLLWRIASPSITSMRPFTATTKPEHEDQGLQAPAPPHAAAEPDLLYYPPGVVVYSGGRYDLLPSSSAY
substance,measurement,setting,value
C-peptide of human preproinsulin-like peptide 7 [C-INSL7],amplitude of the first spike of [Ca2+]i oscillations,"[1]; 10 nM, HBSS, fura-2, n = 6",137 ± 2.6 nM
same,stable (sustained) [Ca2+]i elevation,"[1]; 10 nM, HBSS, fura-2, n = 6",118 ± 2.4 nM
same,neurons responding with fast and sustained increase in [Ca2+]i,"[1]; 100 nM, HBSS, 36 of 276",13%
same,neurons responding with fast calcium transient followed by oscillations,"[1]; 100 nM, HBSS",4%
same,"mean amplitude of the first spike, fast calcium transient followed by oscillations","[1]; 100 nM, HBSS, fura-2",763 ± 4.2 nM
same,mean amplitude of fast and sustained increase in [Ca2+]i,"[1]; 100 nM, HBSS, fura-2, n=36/276",405 ± 3.1 nM
same,amplitude of the first spike of [Ca2+]i oscillations,"[1]; 1,000 nM, HBSS, fura-2, n = 7",1051 ± 9.8 nM
same,mean amplitude of fast and sustained increase in [Ca2+]i,"[1]; 1,000 nM, HBSS, fura-2, n = 8",731 ± 4.7 nM
same,concentration dependence of calcium oscillations,"[1]; 10, 100 and 1000 nM, HBSS",also in a concentration-dependent manner
same,concentration dependence of fast and sustained increase in [Ca2+]i,"[1]; 10, 100 and 1000 nM, HBSS",in a concentration-dependent manner
same,"Δ[Ca2+]i, fast and sustained rise, after ryanodine pretreatment","[1]; C-INSL7 100 nM, ryanodine 5 μM, 15 min pretreatment, n = 7",391 ± 3.6 nM
same,fraction of neurons depolarized (n responding/tested),[2],7/153
same,fraction of neurons hyperpolarized (n responding/tested),[2],15/153
same,mean amplitude of membrane depolarization,[2],11 ± 1.6 mV
same,mean amplitude of membrane hyperpolarization,[2],7 ± 1.3 mV
same,immunoreactivity after pre-absorption of C-INSL7 antiserum with peptide,[3],immunoreactivity was not detected
same,inhibition of [125I]C-INSL7 binding,[4],in a dose-dependent manner
same,Bmax,"[4]; homologous competition, ~0.3 nM [125I]C-INSL7, pH 7.4, room temperature, 1 hr, nonspecific: 1 μM C-INSL7, n=3",45.4 ± 20.5 fmol/mg protein
same,Kd,"[4]; homologous competition, ~0.3 nM [125I]C-INSL7, ~0.5 mg membranes, pH 7.4, room temperature, 1 hr, nonspecific: 1 μM C-INSL7, n=3",17.7 ± 8.2 nM
same,concentration of maximum inhibition of [125I]C-INSL7 binding,[4]; unlabeled peptide 1 to 1000 nM,500 nM
same,"mean amplitude of the first spike of [Ca2+]i oscillations, Ca2+-free",[5]; 100 nM,497 ± 3.6 nM
same,"rapid and transitory increase in [Ca2+]i (single spike, no plateau), Ca2+-free",[5]; 100 nM,231 ± 2.6 nM
same,"cells responding with calcium oscillations, Ca2+-free","[5]; 100 nM, Ca2+-free saline, 7 cells",5%
same,"cells responding with single Ca2+ spike, Ca2+-free","[5]; 100 nM, Ca2+-free saline, 15 cells",11%
same,cross-reactivity with C-INSL7 antiserum,[6],100%
Recombinant human relaxin 3: Recombinant human relaxin 3,GTPγS binding,GPCR145,potently stimulated
same,cAMP formation,GPCR145,inhibited
same,GTPγS binding,GPCR135 [7],potently stimulated
same,cAMP formation,GPCR135 [7],inhibited
"insulin-like peptide 7 [INSL7, reference compound]",neurons responding with fast calcium transient followed by oscillations,"[1]; 100 nM, HBSS",5%
same,"mean amplitude of the first spike, fast calcium transient followed by oscillations","[1]; 100 nM, HBSS, fura-2",1268 ± 39 nM
same,"mean increase of [Ca2+]i, fast, transitory","[1]; 100 nM, HBSS, fura-2, n=27/158",817 ± 6.3 nM
same,"neurons responding with fast, transitory increase of [Ca2+]i","[1]; 100 nM, HBSS, n=27/158",17%
same,mean amplitude of membrane depolarization,[2],9 ± 2.6 mV
same,mean amplitude of membrane hyperpolarization,[2],5 ± 1.8 mV
same,binding affinity,GPCR135 [8],high affinity
same,binding affinity,GPCR142,high affinity
same,inhibition of [125I]C-INSL7 binding,[4],did not inhibit
same,"mean amplitude of the first spike of [Ca2+]i oscillations, Ca2+-free",[5]; 100 nM,583 ± 7.4 nM
same,"rapid and transitory increase in [Ca2+]i (single spike, no plateau), Ca2+-free",[5]; 100 nM,307 ± 4.2 nM
same,"fraction of neurons with [Ca2+]i oscillations, Ca2+-free (n responding/tested)","[5]; 100 nM, Ca2+-free medium",5/76
same,effect of Ca2+-free solution on calcium spike,"[5]; type 1 response, Ca2+-free vs normal solution",not significantly altered in a Ca^2+-free solution
relaxin 3 (from UniProt Q8WXF3),Kd,GPCR135 (Homo sapiens),0.31 nM
same,Kd,GPCR142 (Homo sapiens),1.9 nM
ryanodine [reference compound],effect of ryanodine pretreatment on C-INSL7-induced [Ca2+]i oscillations,"[1]; ryanodine 5 μM, 15 min, C-INSL7 100 nM",abolishing the [Ca^2+]i oscillations
